pIC50: −log10 of the molar value. ≈ marks a conversion by molar mass, not a printed value.
Experiments:
[1] = Toxicity in Sprague-Dawley rat assessed as death at 200 mg/kg,po measured after 14 days; assay type: organism-based; conditions: in vivo, 336 h, time 14 day
Outline: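 14-day pilot oral toxicology study in rats, 8 males and 8 females per dose level. Dosing once daily at 30, 100 and 200 mg/kg, with the reference drug at 200 mg/kg. Deaths counted over the 14 days; drug exposure (AUC) recorded in the high-dose groups.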

[2] = Toxicity in Beagle dog assessed as effect on electrocardiogram at 200 mg/kg,po; assay type: organism-based, Canis lupus familiaris; conditions: in vivo
Outline: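 14-day GLP toxicology study in Beagle dogs; oral dosing once daily at 200 mg/kg, given in parallel with the reference drug. ECG recorded daily to detect qualitative changes and QTc interval prolongation.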

[3] = test system: Mycobacterium tuberculosis; assay: Antimycobacterial activity against drug-sensitive Mycobacterium tuberculosis assessed as mycobacterial growth inhibition; assay type: functional
Cytochrome P450 2C9 = Cytochrome P450 2C9 (Homo sapiens, UniProt P11712); assay: Inhibition of CYP2C9 (unknown origin); assay type: ADME
Sequence of Cytochrome P450 2C9 (P11712 whole entry, canonical isoform): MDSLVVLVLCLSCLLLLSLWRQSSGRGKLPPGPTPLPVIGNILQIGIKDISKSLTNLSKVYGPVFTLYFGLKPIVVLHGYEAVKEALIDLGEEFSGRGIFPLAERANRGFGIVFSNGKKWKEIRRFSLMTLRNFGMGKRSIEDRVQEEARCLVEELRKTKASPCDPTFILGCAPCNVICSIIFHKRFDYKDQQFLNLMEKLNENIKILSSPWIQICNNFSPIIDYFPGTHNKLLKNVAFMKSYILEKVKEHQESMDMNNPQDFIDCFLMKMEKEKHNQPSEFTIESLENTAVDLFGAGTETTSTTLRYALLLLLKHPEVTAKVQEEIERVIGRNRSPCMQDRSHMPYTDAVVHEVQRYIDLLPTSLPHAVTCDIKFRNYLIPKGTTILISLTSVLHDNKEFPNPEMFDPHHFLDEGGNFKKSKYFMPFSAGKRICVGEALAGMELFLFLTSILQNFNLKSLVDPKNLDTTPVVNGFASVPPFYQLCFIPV
Outline: (§1)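 Each CYP isoform screened for inhibition at a single test concentration of 10 μM.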

[4] = Plasma protein binding in rat assessed as bound fraction; assay type: ADME, cell-free; conditions: read-out: PPB
[5] = Cytotoxicity against African green monkey Vero cells; assay type: toxicity, cell-based; conditions: chlorocebus sabaeus
[6] = Half life in Sprague-Dawley rat at 1 mg/kg,iv; assay type: ADME, organism-based; conditions: in vivo
Outline: (§2)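 SD rats. Single iv dose of 1 mg/kg. Clearance and half-life are derived from plasma concentration-time data.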

[7] = Ratio of drug concentration in CD-1 mouse lung to plasma at 6.25 mg/kg,po measured after 96 hrs; assay type: ADME, organism-based
Outline: (§3)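 Tissue distribution study in CD-1 mice (6.25 mg/kg oral) and SD rats (5.0 mg/kg oral). Lung concentration (ng/g) and plasma concentration (ng/mL) measured 96 h after dosing. Lung/plasma ratio is lung concentration divided by plasma concentration.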

[8] = Cmax in Sprague-Dawley rat at 5 mg/kg,po; assay type: ADME, organism-based; design: dose 5 mg/kg, route po; conditions: in vivo
[9] = target: Voltage-gated inwardly rectifying potassium channel KCNH2 (Homo sapiens, UniProt Q12809); assay: Inhibition of human ERG; assay type: toxicity
Sequence of Voltage-gated inwardly rectifying potassium channel KCNH2 (Q12809 whole entry): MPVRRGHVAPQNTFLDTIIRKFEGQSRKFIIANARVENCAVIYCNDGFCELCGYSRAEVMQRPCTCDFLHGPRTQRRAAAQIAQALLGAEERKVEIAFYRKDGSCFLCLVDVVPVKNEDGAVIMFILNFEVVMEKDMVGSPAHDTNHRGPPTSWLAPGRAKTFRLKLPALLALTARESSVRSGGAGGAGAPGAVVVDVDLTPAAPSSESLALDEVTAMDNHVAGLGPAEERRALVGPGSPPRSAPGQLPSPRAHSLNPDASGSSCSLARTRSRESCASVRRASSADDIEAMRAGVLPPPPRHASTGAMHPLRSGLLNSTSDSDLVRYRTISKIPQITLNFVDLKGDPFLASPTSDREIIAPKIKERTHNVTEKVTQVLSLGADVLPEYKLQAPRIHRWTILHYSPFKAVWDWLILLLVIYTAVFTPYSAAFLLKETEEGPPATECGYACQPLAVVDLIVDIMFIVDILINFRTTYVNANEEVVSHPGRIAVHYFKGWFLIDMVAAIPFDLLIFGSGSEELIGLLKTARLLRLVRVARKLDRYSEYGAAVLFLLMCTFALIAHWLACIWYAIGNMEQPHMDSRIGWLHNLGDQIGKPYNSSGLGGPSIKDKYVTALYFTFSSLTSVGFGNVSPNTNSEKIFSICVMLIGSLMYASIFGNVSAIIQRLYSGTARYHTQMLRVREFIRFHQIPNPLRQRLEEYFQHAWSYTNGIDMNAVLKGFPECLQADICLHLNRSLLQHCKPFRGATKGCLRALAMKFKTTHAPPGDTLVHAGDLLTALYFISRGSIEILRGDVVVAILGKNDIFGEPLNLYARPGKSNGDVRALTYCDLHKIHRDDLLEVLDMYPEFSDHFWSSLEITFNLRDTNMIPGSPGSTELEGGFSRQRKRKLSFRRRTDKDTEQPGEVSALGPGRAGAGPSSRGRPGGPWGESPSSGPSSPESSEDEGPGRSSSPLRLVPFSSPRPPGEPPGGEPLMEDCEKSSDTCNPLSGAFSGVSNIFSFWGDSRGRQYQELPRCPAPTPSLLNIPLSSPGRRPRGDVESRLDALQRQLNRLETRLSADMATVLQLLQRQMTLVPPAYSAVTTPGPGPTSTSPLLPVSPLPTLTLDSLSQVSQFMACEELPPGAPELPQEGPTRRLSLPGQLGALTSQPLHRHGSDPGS

Cytochrome P450 1A2 = target: T1, Cytochrome P450 1A2 (Homo sapiens, UniProt P05177); assay: Inhibition of CYP1A2 (unknown origin); assay type: ADME; outline: as §1
T1 sequence (P05177 whole entry): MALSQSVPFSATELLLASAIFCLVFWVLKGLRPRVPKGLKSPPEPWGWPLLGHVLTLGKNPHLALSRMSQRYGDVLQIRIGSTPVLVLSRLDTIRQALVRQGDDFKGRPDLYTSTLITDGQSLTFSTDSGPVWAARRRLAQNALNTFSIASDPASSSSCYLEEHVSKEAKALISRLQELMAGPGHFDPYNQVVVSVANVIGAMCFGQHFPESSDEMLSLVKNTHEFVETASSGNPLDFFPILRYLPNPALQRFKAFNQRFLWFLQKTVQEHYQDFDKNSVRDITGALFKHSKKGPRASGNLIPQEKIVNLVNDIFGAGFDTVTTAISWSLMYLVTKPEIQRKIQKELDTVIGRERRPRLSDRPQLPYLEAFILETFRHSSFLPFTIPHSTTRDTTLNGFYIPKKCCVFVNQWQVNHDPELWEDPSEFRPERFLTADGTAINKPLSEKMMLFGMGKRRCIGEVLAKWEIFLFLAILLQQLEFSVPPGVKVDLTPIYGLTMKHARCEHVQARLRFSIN

[10] = Volume of distribution at steady state in Beagle dog at 0.5 mg/kg,iv; assay type: ADME, organism-based, Canis lupus familiaris; conditions: in vivo, read-out: Vdss
Outline: (§4)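 PK in SD rats (1 mg/kg iv, 5.0 mg/kg po) and Beagle dogs (0.5 mg/kg iv, 2.0 mg/kg po). Vd taken from the iv arm, alongside CL and t1/2. Cmax and AUC0-last taken from the oral arm; F% calculated.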

[11] = Volume of distribution at steady state in mouse at 1 mg/kg,iv; assay type: ADME, organism-based; conditions: in vivo, read-out: Vdss
Outline: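 PK in CD-1 mice at 1 mg/kg iv and 6.25 mg/kg po. Vd, CL and t1/2 taken from the iv arm; Cmax, AUC0-last and F% taken from the oral arm.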

Cytochrome P450 3A4 = Cytochrome P450 3A4 (Homo sapiens, UniProt P08684); assay: Inhibition of CYP3A4 (unknown origin); assay type: ADME; outline: as §1
Sequence of Cytochrome P450 3A4 (P08684 whole entry): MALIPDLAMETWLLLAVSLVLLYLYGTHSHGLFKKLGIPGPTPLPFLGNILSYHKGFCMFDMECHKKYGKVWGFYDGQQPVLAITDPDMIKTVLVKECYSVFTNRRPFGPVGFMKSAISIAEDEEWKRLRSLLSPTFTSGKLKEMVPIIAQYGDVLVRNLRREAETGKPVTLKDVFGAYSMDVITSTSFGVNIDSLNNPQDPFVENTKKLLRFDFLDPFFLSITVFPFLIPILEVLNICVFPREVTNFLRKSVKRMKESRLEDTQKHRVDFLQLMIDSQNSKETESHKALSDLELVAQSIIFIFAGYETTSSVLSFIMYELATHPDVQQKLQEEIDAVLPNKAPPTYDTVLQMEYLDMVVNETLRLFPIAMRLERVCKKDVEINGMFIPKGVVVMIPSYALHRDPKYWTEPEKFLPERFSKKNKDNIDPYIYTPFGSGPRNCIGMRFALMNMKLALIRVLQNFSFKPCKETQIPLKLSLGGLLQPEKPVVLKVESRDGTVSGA

[12] = test system: Mycobacterium tuberculosis; assay: Antimycobacterial activity against Mycobacterium tuberculosis H37Rv assessed as mycobacterial growth inhibition by microplate alamar blue assay; assay type: functional
Outline: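 M. tuberculosis H37Rv under normoxic conditions, microplate alamar blue assay (MABA) following Cho et al. Read-out is MIC.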

[13] = Drug concentration in Sprague-Dawley rat lung at 5 mg/kg,po measured after 96 hrs; assay type: ADME, organism-based; conditions: read-out: Ct; outline: as §3
Cytochrome P450 2C19 = Cytochrome P450 2C19 (Homo sapiens, UniProt P33261); assay: Inhibition of CYP2C19 (unknown origin); assay type: ADME; outline: as §1
Sequence of Cytochrome P450 2C19 (P33261 whole entry): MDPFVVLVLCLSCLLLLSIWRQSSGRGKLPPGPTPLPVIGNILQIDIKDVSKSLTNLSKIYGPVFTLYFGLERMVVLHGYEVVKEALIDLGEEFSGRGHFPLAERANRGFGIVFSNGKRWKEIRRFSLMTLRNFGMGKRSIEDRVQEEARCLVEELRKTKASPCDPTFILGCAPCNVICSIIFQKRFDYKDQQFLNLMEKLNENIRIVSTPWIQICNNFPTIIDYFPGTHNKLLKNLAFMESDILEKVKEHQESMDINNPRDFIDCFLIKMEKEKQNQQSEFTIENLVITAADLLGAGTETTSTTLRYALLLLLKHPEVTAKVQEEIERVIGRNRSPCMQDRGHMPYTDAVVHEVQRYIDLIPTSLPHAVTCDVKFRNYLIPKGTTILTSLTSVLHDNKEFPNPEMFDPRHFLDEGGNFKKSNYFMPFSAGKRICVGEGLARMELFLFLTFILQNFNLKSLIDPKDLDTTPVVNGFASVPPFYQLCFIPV

[14] = Cmax in mouse at 6.25 mg/kg,po; assay type: ADME, organism-based; design: dose 6.25 mg/kg, route po; conditions: in vivo
[15] = Clearance in Beagle dog at 0.5 mg/kg,iv; assay type: ADME, organism-based, Canis lupus familiaris; conditions: in vivo
Outline: (§5)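 Beagle dogs. Single iv dose of 0.5 mg/kg. Clearance and half-life are derived from plasma concentration-time data.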

[16] = Oral bioavailability in mouse at 6.25 mg/kg; assay type: ADME, organism-based; conditions: in vivo
[17] = Drug concentration in CD-1 mouse plasma at 6.25 mg/kg,po measured after 96 hrs; assay type: ADME, organism-based; outline: as §3
[18] = Ratio of drug concentration in Sprague-Dawley rat lung to plasma at 5 mg/kg,po measured after 96 hrs; assay type: ADME, organism-based; outline: as §3
[19] = test system: Mycobacterium tuberculosis; assay: Antimycobacterial activity against Mycobacterium tuberculosis H37Rv assessed as mycobacterial growth inhibition by low oxygen recovery assay; assay type: functional
Outline: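 M. tuberculosis H37Rv under hypoxic conditions, low-oxygen recovery assay (LORA) following Cho et al. Read-out is MIC.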

Cytochrome P450 2D6 = Cytochrome P450 2D6 (Homo sapiens, UniProt P10635); assay: Inhibition of CYP2D6 (unknown origin); assay type: ADME; outline: as §1
Sequence of Cytochrome P450 2D6 (P10635 whole entry): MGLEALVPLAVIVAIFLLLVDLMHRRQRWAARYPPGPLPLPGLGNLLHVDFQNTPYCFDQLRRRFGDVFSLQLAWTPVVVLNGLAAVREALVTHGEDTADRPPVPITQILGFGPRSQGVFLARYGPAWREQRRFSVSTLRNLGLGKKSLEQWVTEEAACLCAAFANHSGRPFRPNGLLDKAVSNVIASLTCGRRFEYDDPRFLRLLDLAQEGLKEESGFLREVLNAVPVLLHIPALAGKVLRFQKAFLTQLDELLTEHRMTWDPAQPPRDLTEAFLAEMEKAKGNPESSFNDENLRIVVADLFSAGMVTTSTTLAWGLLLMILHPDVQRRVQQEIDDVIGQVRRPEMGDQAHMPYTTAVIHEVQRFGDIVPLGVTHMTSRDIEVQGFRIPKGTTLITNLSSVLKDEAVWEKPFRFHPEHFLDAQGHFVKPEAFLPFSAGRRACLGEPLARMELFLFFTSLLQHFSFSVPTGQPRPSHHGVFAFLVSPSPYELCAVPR

[20] = Cmax in Beagle dog at 2 mg/kg,po; assay type: ADME, organism-based, Canis lupus familiaris; design: dose 2 mg/kg, route po; conditions: in vivo
[21] = Clearance in Sprague-Dawley rat at 1 mg/kg,iv; assay type: ADME, organism-based; conditions: in vivo; outline: as §2
[22] = Oral bioavailability in Sprague-Dawley rat at 5 mg/kg; assay type: ADME, organism-based; conditions: in vivo
[23] = Plasma protein binding in human assessed as bound fraction; assay type: ADME, cell-free; conditions: read-out: PPB
[24] = Microsomal stability in human liver microsomes assessed as clearance; assay type: ADME, Microsome; conditions: read-out: CLH
[25] = Microsomal stability in mouse liver microsomes assessed as clearance; assay type: ADME, Microsome; conditions: read-out: CLH
[26] = AUC (0 to last) in Sprague-Dawley rat at 5 mg/kg,po; assay type: ADME, organism-based; design: time 0 - last, dose 5 mg/kg, route po; conditions: in vivo
[27] = AUC (0 to last) in Beagle dog at 2 mg/kg,po; assay type: ADME, organism-based, Canis lupus familiaris; design: time 0 - last, dose 2 mg/kg, route po; conditions: in vivo
[28] = AUC (0 to last) in mouse at 6.25 mg/kg,po; assay type: ADME, organism-based; design: time 0 - last, dose 6.25 mg/kg, route po; conditions: in vivo
[29] = Apparent permeability across apical side to basolateral side in dog MDCK cells; assay type: ADME, cell-based, Canis lupus familiaris
[30] = Half life in mouse at 1 mg/kg,iv; assay type: ADME, organism-based; conditions: in vivo
Outline: (§6)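 CD-1 mice. Single iv dose of 1 mg/kg. Clearance and half-life are derived from plasma concentration-time data.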

[31] = Cytotoxicity against human HeLa cells; assay type: toxicity, cell-based
[32] = Drug concentration in CD-1 mouse lung at 6.25 mg/kg,po measured after 96 hrs; assay type: ADME, organism-based; conditions: read-out: Ct; outline: as §3
[33] = Clearance in mouse at 1 mg/kg,iv; assay type: ADME, organism-based; conditions: in vivo; outline: as §6
[34] = Apparent permeability across basolateral side to apical side in dog MDCK cells; assay type: ADME, cell-based, Canis lupus familiaris
[35] = Oral bioavailability in Beagle dog at 2 mg/kg; assay type: ADME, organism-based, Canis lupus familiaris; conditions: in vivo
[36] = Efflux ratio of apparent permeability across basolateral to apical over apical to basolateral membrane in dog MDCK cells; assay type: ADME, cell-based, Canis lupus familiaris
[37] = Microsomal stability in rat liver microsomes assessed as clearance; assay type: ADME, Microsome; conditions: read-out: CLH
[38] = Drug concentration in Sprague-Dawley rat plasma at 5 mg/kg,po measured after 96 hrs; assay type: ADME, organism-based; outline: as §3
[39] = AUC in Sprague-Dawley rat at 200 mg/kg,po measured after 14 days; assay type: ADME, organism-based; design: dose 200 mg/kg, time 14 day, route po; conditions: in vivo
Outline: (§7)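 14-day pilot toxicology study in rats, 8 males and 8 females per dose level. Daily oral dosing, with 200 mg/kg as the high dose. Drug exposure is reported as AUC in µM·h.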

[40] = Volume of distribution at steady state in Sprague-Dawley rat at 1 mg/kg,iv; assay type: ADME, organism-based; conditions: in vivo, read-out: Vdss; outline: as §4
[41] = Half life in Beagle dog at 0.5 mg/kg,iv; assay type: ADME, organism-based, Canis lupus familiaris; conditions: in vivo; outline: as §5
[42] = Toxicity in Sprague-Dawley rat assessed as death at 200 mg/kg,po measured after 12 days; assay type: organism-based; conditions: in vivo, 288 h, time 12 day
[43] = AUC in Sprague-Dawley rat at 200 mg/kg,po measured after 12 days; assay type: ADME, organism-based; design: time 12 day, dose 200 mg/kg, route po; conditions: in vivo; outline: as §7

## COc1nc(-c2ccc(Cl)cc2)ccc1[C@@H](c1ccccc1)[C@@](O)(CCN(C)C)c1cccc2ccccc12
[1]
  Activity: Toxic
[2]
  Activity: Non-Toxic
[3]
  MIC50: 0.083 µg/mL (≈ 0.155 µM)
  MIC90: 0.152 µg/mL (≈ 0.283 µM)
Cytochrome P450 2C9
  pIC50: < 5.00
[4]
  fraction unbound: < 0.01
[5]
  CC50: > 50 µg/mL
[6]
  half-life: 25.6 h
[7]
  Kp at 96 h: 33.7
[8]
  Cmax: 328 ng/mL
[9]
  pIC50: < 4.52
Cytochrome P450 1A2
  pIC50: < 5.00
[10]
  Vd: 6.04 L/kg
[11]
  Vd: 10.4 L/kg
Cytochrome P450 3A4
  pIC50: < 5.00
[12]
  MIC: 0.08 µg/mL (≈ 0.149 µM)
[13]
  concentration at 96 h: 337 ng/g
Cytochrome P450 2C19
  pIC50: < 5.00
[14]
  Cmax: 503 ng/mL
[15]
  clearance: 2.04 mL/min/kg
[16]
  bioavailability: 40.7%
[17]
  concentration at 96 h: 25.4 ng/mL
[18]
  Kp at 96 h: 71.1
[19]
  MIC: 0.56 µg/mL (≈ 1.04 µM)
Cytochrome P450 2D6
  pIC50: < 5.00
[20]
  Cmax: 390 ng/mL
[21]
  clearance: 8.25 mL/min/kg
[22]
  bioavailability: 36.7%
[23]
  fraction unbound: < 0.01
[24]
  microsomal CLint: 39.4 µL/min/mg
[25]
  microsomal CLint: 71.3 µL/min/mg
[26]
  AUC(0-t): 4080 ng·h/mL
[27]
  AUC(0-t): 8500 ng·h/mL
[28]
  AUC(0-t): 10200 ng·h/mL
[29]
  Papp A→B: 0.04 ×10⁻⁶ cm/s
[30]
  half-life: 46.3 h
[31]
  CC50: > 64 µg/mL
[32]
  concentration at 96 h: 857 ng/g
[33]
  clearance: 3.59 mL/min/kg
[34]
  Papp B→A: 0.11 ×10⁻⁶ cm/s
[35]
  bioavailability: 58.9%
[36]
  efflux ratio: 2.54
[37]
  microsomal CLint: 45.7 µL/min/mg
[38]
  concentration at 96 h: 4.74 ng/mL
[39]
  AUC at 336 h: 248 µM·h
[40]
  Vd: 9.2 L/kg
[41]
  half-life: 56.2 h

## COc1nc2ccc(Br)cc2cc1[C@@H](c1ccccc1)[C@@](O)(CCN(C)C)c1cccc2ccccc12 [BEDAQUILINE]
[2]
  Activity: 10%
[3]
  MIC50: 0.029 µg/mL (≈ 0.0522 µM)
  MIC90: 0.043 µg/mL (≈ 0.0774 µM)
Cytochrome P450 2C9
  pIC50: < 5.00
[4]
  fraction unbound: < 0.01
[5]
  CC50: > 50 µg/mL
[7]
  Kp at 96 h: 29.6
Cytochrome P450 1A2
  pIC50: < 5.00
[42]
  Activity: Toxic
[12]
  MIC: 0.03 µg/mL (≈ 0.054 µM)
[13]
  concentration at 96 h: 58.8 ng/g
Cytochrome P450 2C19
  pIC50: < 5.00
[17]
  concentration at 96 h: 4.56 ng/mL
[18]
  Kp at 96 h: 38.7
[19]
  MIC: < 0.2 µg/mL
Cytochrome P450 2D6
  pIC50: < 5.00
[23]
  fraction unbound: < 0.01
[29]
  Papp A→B: 0.06 ×10⁻⁶ cm/s
[31]
  CC50: > 64 µg/mL
[32]
  concentration at 96 h: 135 ng/g
[34]
  Papp B→A: 0.09 ×10⁻⁶ cm/s
[43]
  AUC at 288 h: 109 µM·h
[38]
  concentration at 96 h: 1.52 ng/mL
